Results published in ChEMBL document CHEMBL1132183 (J Med Chem, 1999).

How the values were obtained:
[1] = molecular target: T1, 5-hydroxytryptamine receptor 1A (Homo sapiens) (UniProt P08908); assay: Eudisimic ratio(ER) is the antilog of the difference between the pKb and pD2 values against 5-hydroxytryptamine 1A receptor; assay type: functional
T1 sequence (whole entry): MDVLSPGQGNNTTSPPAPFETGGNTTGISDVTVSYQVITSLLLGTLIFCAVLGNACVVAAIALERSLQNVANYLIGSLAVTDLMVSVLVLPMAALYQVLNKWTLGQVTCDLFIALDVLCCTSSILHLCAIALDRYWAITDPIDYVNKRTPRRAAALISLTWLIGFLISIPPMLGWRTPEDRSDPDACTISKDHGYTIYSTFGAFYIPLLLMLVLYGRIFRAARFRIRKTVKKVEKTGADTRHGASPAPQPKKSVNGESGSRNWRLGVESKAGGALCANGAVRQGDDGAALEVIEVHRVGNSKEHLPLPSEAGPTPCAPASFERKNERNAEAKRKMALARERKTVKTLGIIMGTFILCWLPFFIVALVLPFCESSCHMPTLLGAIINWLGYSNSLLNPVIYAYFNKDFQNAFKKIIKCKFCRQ
Procedure, shortened: (§1)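 Eudismic ratio is the antilog of the difference between the pKb (functional α1 tissue assays) or pD2 (5-HT1A [35S]GTPγS stimulation) of the eutomer and that of its distomer.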

[2] = molecular target: T2, Alpha-1D adrenergic receptor (Rattus norvegicus) (UniProt P23944); assay: Eudisimic ratio(ER) is the antilog of the defference between the pKb and pD2 values against Alpha-1D adrenergic receptor subtype; assay type: functional; procedure, shortened: as §1
T2 sequence (whole entry): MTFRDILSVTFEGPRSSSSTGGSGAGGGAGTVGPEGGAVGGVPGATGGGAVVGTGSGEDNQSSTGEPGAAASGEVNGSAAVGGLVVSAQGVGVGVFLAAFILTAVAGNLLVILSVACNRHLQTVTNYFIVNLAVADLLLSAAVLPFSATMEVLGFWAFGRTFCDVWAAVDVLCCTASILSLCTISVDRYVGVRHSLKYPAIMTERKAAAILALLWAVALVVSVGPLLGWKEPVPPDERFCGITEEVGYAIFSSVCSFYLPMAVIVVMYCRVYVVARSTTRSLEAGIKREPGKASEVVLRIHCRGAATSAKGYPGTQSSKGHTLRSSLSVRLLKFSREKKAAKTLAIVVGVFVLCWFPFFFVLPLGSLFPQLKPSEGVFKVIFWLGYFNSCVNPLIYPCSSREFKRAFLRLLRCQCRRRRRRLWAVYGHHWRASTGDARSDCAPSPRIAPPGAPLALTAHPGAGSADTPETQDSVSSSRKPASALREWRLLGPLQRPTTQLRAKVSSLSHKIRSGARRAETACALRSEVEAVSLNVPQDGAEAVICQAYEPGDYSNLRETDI

[3] = molecular target: T3, Alpha-1A adrenergic receptor (Rattus norvegicus) (UniProt P43140); assay: Eudisimic ratio(ER) is the antilog of the defference between the pKb and pD2 values against Alpha-1A adrenergic receptor subtype; procedure, shortened: as §1
T3 sequence (whole entry): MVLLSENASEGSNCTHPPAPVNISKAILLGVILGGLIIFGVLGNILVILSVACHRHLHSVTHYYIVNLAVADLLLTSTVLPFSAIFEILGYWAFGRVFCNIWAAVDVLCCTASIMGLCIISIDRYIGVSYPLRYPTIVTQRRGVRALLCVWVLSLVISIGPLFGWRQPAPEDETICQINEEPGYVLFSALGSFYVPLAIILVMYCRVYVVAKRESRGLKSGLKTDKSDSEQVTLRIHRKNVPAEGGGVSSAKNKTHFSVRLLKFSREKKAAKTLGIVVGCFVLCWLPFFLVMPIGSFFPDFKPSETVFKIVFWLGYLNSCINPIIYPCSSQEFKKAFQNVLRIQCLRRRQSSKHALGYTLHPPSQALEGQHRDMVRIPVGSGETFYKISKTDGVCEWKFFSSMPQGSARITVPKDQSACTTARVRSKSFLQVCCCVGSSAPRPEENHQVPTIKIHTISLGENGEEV

[4] = molecular target: T4, Alpha-1B adrenergic receptor (Homo sapiens, UniProt P35368); assay: Ability to displace [3H]prazosin from human cloned Alpha-1B adrenergic receptor
T4 sequence (P35368 whole entry): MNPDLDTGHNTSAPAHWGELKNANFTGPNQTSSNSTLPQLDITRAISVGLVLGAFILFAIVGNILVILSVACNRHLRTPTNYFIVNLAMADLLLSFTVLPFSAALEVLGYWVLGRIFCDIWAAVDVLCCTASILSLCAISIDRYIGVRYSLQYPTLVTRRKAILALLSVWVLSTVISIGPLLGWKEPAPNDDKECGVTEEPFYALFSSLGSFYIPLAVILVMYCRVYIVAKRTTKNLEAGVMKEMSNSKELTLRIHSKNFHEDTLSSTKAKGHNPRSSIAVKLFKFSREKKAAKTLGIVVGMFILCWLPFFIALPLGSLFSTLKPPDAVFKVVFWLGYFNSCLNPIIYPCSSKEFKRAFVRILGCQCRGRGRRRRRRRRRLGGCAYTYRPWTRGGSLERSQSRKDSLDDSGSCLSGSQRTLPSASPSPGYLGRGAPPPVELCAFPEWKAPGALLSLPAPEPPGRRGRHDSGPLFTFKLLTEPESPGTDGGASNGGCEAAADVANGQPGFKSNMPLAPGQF
Procedure, shortened: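 Competition binding at cloned human α1 subtypes stably expressed in CHO cells: membranes (30 μg protein) incubated 30 min at 25 °C in 50 mM Tris-HCl pH 7.4 with 0.1–0.4 nM [3H]prazosin and competitor (1 pM–10 μM). Nonspecific binding with 10 μM phentolamine; filtration and scintillation counting. Ki by Cheng–Prusoff; 2–3 experiments in triplicate.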

[5] = molecular target: T1, 5-hydroxytryptamine receptor 1A (Homo sapiens); assay: Eudisimic ratio(ER) is the antilog of the defference between the pKb and pD2 values against 5-hydroxytryptamine 1A receptor; assay type: functional; procedure, shortened: as §1
[6] = molecular target: T2, Alpha-1D adrenergic receptor (Rattus norvegicus); assay: Eudisimic ratio(ER) is the antilog of the defference between the pKb and pD2 values against alpha-1D-adrenoceptor subtype; assay type: functional; procedure, shortened: as §1

Row | Compound | ER [1] | ER [2] | ER [3] | Ki [4] [nM] | ER [5] | ER [6]
1 | O[C@H]1[C@@H](NC[C@H]2COc3ccccc3O2)CC[C@@H]1Oc1ccccc1 | 27 | 7 | 3 | – | – | –
2 | O[C@@H]1[C@H](NC[C@H]2COc3ccccc3O2)CC[C@H]1Oc1ccccc1 | – | – | – | 46.8 | 123 | 33
